Here are results for twelve compounds from ChEMBL document CHEMBL1154367, “Novel 4-N-substituted aryl but-3-ene-1,2-dione derivatives of piperazinyloxazolidinones as antibacterial agents” (2009).

Values after ≈ are worked out from the molar mass of the structure shown. Active and inactive are the calls of the source. The calls are words filed in the database; no cut-off is given here.

Experiment [1] relates to Staphylococcus aureus. As to the kind of experiment: Antibacterial activity against methicillin-resistant Staphylococcus aureus ATCC 70069 after 24 hrs by agar dilution method. The experiment is classed as functional. As to conditions: ATCC 70069, 24 h.
The next experiment has as its system Bacillus cereus. As to the kind of experiment: Antibacterial activity against Bacillus cereus MTCC 430 after 24 hrs by agar dilution method. The experiment is classed as functional. As to conditions: MTCC 430, 24 h. The method in brief:
(§1)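 MIC by agar dilution with doubling dilutions in cation-adjusted Mueller Hinton agar, 50–0.019 range, incubated in air at 35 °C for 24 h. Strains pre-grown on nutrient agar at 37 °C for 24 h, then suspended in normal saline with 0.05% Tween 20 at about 1.0–2.0 × 10⁷ cells/mL, matched to 0.5 McFarland.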

For experiment [2], the system named is Staphylococcus aureus. As to the kind of experiment: Antibacterial activity against floxacin and methicillin-resistant Staphylococcus aureus ATCC 25923 after 24 hrs by agar dilution method. As to conditions: ATCC 25923, 24 h. In kind it is functional.
The test system of experiment [3] is Staphylococcus aureus. Kind of experiment: Antibacterial activity against methicillin and vancomycin-resistant Staphylococcus aureus ATCC 29213 after 24 hrs by agar dilution method. In kind it is functional. As to conditions: ATCC 29213, 24 h. (In agar dilution, organisms are placed on agar that contains the substance at set levels.)
Another experiment relates to Enterococcus faecalis. As to the kind of experiment: Antibacterial activity against Enterococcus faecalis MTCC 439 after 24 hrs by agar dilution method. The experiment is classed as functional. To be noted: MTCC 439, 24 h. In short, it runs like this:
as §1

For a further experiment, the system named is Streptococcus pyogenes. Kind of experiment: Antibacterial activity against Streptococcus pyogenes after 24 hrs by agar dilution method. The experiment is classed as functional. The method in brief:
as §1

For a further experiment, the system named is Escherichia coli. Kind of experiment: Antibacterial activity against Escherichia coli after 24 hrs by agar dilution method. In kind it is functional, organism-based. In short, it runs like this: as §1
The next experiment has as its system Klebsiella pneumoniae. As to the kind of experiment: Antibacterial activity against Klebsiella pneumoniae after 24 hrs by agar dilution method. The experiment is classed as functional, organism-based. In short, it runs like this: as §1
The next experiment has as its system Pseudomonas aeruginosa. Kind of experiment: Antibacterial activity against Pseudomonas aeruginosa after 24 hrs by agar dilution method. In kind it is functional, organism-based. In short, it runs like this:
as §1

The MIC is the lowest concentration that inhibits growth of the organism. A lower MIC goes with inhibition by little substance. As for `CC(=O)NC[C@H]1CN(c2ccc(N3CCN(C(=O)C(=O)/C=C/c4ccc(C)cc4)CC3)c(F)c2)C(=O)O1`, the MIC is 0.19 mg/L (≈ 0.374 µM) in the experiment on Staphylococcus aureus [1]; 0.19 mg/L (≈ 0.374 µM) against Bacillus cereus; 0.19 mg/L (≈ 0.374 µM) against Staphylococcus aureus [2]; 0.39 mg/L (≈ 0.767 µM) against Staphylococcus aureus [3]; 0.04 mg/L (≈ 0.0787 µM) in the experiment on Enterococcus faecalis; 0.09 mg/L (≈ 0.177 µM) in the experiment on Streptococcus pyogenes. Further, the result in the experiment with Escherichia coli, in the experiment with Klebsiella pneumoniae and in the experiment with Pseudomonas aeruginosa was inactive.

Turning to `CC(=O)NC[C@H]1CN(c2ccc(N3CCN(C(=O)C(=O)/C=C/c4ccsc4)CC3)c(F)c2)C(=O)O1`, the MIC was found to be 0.78 mg/L (≈ 1.56 µM) against Staphylococcus aureus [1]; 0.78 mg/L (≈ 1.56 µM) in the experiment on Bacillus cereus; 0.78 mg/L (≈ 1.56 µM) in the experiment on Staphylococcus aureus [2]; 1.56 mg/L (≈ 3.12 µM) against Staphylococcus aureus [3]; 0.78 mg/L (≈ 1.56 µM) with Enterococcus faecalis; 0.39 mg/L (≈ 0.779 µM) against Streptococcus pyogenes. The result with Escherichia coli, in the experiment with Klebsiella pneumoniae and in the experiment with Pseudomonas aeruginosa was inactive.

Turning to `CC(=O)NC[C@H]1CN(c2ccc(N3CCOCC3)c(F)c2)C(=O)O1` [LINEZOLID], the MIC amounted to 1.56 mg/L (≈ 4.62 µM) with Staphylococcus aureus [1]; 0.78 mg/L (≈ 2.31 µM) against Bacillus cereus; 1.56 mg/L (≈ 4.62 µM) against Staphylococcus aureus [2]; 3.12 mg/L (≈ 9.25 µM) against Staphylococcus aureus [3]; 3.12 mg/L (≈ 9.25 µM) with Enterococcus faecalis; 1.56 mg/L (≈ 4.62 µM) against Streptococcus pyogenes.

Consider `CN[C@H](CC(C)C)C(=O)N[C@H]1C(=O)N[C@@H](CC(N)=O)C(=O)N[C@H]2C(=O)N[C@H]3C(=O)N[C@H](C(=O)N[C@H](C(=O)O)c4cc(O)cc(O)c4-c4cc3ccc4O)[C@H](O)c3ccc(c(Cl)c3)Oc3cc2cc(c3O[C@@H]2O[C@H](CO)[C@@H](O)[C@H](O)[C@H]2O[C@H]2C[C@](C)(N)[C@H](O)[C@H](C)O2)Oc2ccc(cc2Cl)[C@H]1O` [VANCOMYCIN], for which the MIC with Staphylococcus aureus [1] stood at 6.25 mg/L (≈ 4.31 µM); with Bacillus cereus it was 0.19 mg/L (≈ 0.131 µM); against Staphylococcus aureus [2] it was 0.39 mg/L (≈ 0.269 µM); in the experiment on Staphylococcus aureus [3] it was 1.56 mg/L (≈ 1.08 µM); in the experiment on Enterococcus faecalis, 0.78 mg/L (≈ 0.538 µM); with Streptococcus pyogenes, 0.39 mg/L (≈ 0.269 µM).

As to `CC(=O)NC[C@H]1CN(c2ccc(N3CCN(C(=O)C(=O)/C=C/c4ccc(Cl)c(Cl)c4Cl)CC3)c(F)c2)C(=O)O1`, the MIC in the experiment with Staphylococcus aureus [1], against Bacillus cereus, in the experiment with Staphylococcus aureus [2], against Staphylococcus aureus [3], in the experiment on Enterococcus faecalis and with Streptococcus pyogenes was more than 50 mg/L in each case. Moreover, the outcome in the experiment on Escherichia coli, with Klebsiella pneumoniae and with Pseudomonas aeruginosa was inactive.

As to `CC(=O)NC[C@H]1CN(c2ccc(N3CCN(C(=O)C(=O)/C=C/c4ccc(F)c(F)c4)CC3)c(F)c2)C(=O)O1`, the MIC against Staphylococcus aureus [1] is 1.56 mg/L (≈ 2.94 µM); with Bacillus cereus it was 0.39 mg/L (≈ 0.735 µM); in the experiment on Staphylococcus aureus [2], 0.78 mg/L (≈ 1.47 µM); against Staphylococcus aureus [3] it was 3.12 mg/L (≈ 5.88 µM); against Enterococcus faecalis, 0.78 mg/L (≈ 1.47 µM); with Streptococcus pyogenes, 0.78 mg/L (≈ 1.47 µM). The outcome with Escherichia coli, in the experiment with Klebsiella pneumoniae and in the experiment with Pseudomonas aeruginosa was inactive.

Turning to `CC(=O)NC[C@H]1CN(c2ccc(N3CCN(C(=O)C(=O)/C=C/c4ccc(C(F)(F)F)cc4)CC3)c(F)c2)C(=O)O1`, the MIC in the experiment with Staphylococcus aureus [1] was determined as 0.78 mg/L (≈ 1.39 µM); in the experiment on Bacillus cereus, 1.56 mg/L (≈ 2.77 µM); with Staphylococcus aureus [2], 0.78 mg/L (≈ 1.39 µM); in the experiment on Staphylococcus aureus [3], 1.56 mg/L (≈ 2.77 µM); against Enterococcus faecalis, 0.19 mg/L (≈ 0.338 µM); against Streptococcus pyogenes it was 0.19 mg/L (≈ 0.338 µM). Also, the result in the experiment with Escherichia coli, with Klebsiella pneumoniae and in the experiment with Pseudomonas aeruginosa was inactive.

Take `CC(=O)NC[C@H]1CN(c2ccc(N3CCN(C(=O)C(=O)/C=C/c4ccco4)CC3)c(F)c2)C(=O)O1`: the MIC worked out at 1.56 mg/L (≈ 3.22 µM) in the experiment with Staphylococcus aureus [1]; 0.78 mg/L (≈ 1.61 µM) in the experiment on Bacillus cereus; 0.39 mg/L (≈ 0.805 µM) in the experiment with Staphylococcus aureus [2]; 3.12 mg/L (≈ 6.44 µM) with Staphylococcus aureus [3]; 0.78 mg/L (≈ 1.61 µM) in the experiment with Enterococcus faecalis; 0.78 mg/L (≈ 1.61 µM) against Streptococcus pyogenes. For the same compound, the outcome with Escherichia coli, in the experiment on Klebsiella pneumoniae and in the experiment on Pseudomonas aeruginosa was inactive.

With `CC(=O)NC[C@H]1CN(c2ccc(N3CCN(C(=O)C(=O)/C=C/c4ccc(F)cc4)CC3)c(F)c2)C(=O)O1`, the MIC in the experiment with Staphylococcus aureus [1] was 0.78 mg/L (≈ 1.52 µM); in the experiment with Bacillus cereus, 0.39 mg/L (≈ 0.761 µM); in the experiment with Staphylococcus aureus [2] it was 0.78 mg/L (≈ 1.52 µM); with Staphylococcus aureus [3], 1.56 mg/L (≈ 3.04 µM); in the experiment with Enterococcus faecalis it was 0.78 mg/L (≈ 1.52 µM); in the experiment on Streptococcus pyogenes it was 0.39 mg/L (≈ 0.761 µM). Moreover, the result with Escherichia coli, in the experiment with Klebsiella pneumoniae and in the experiment on Pseudomonas aeruginosa was inactive.

Turning to `CC(=O)NC[C@H]1CN(c2ccc(N3CCN(C(=O)C(=O)/C=C/c4ccc(Cl)cc4)CC3)c(F)c2)C(=O)O1`, the MIC with Staphylococcus aureus [1] is 0.78 mg/L (≈ 1.47 µM); with Bacillus cereus it was 0.39 mg/L (≈ 0.737 µM); against Staphylococcus aureus [2], 0.78 mg/L (≈ 1.47 µM); with Staphylococcus aureus [3], 0.78 mg/L (≈ 1.47 µM); in the experiment on Enterococcus faecalis, 0.78 mg/L (≈ 1.47 µM); with Streptococcus pyogenes it was 0.39 mg/L (≈ 0.737 µM). Besides, the outcome in the experiment with Escherichia coli, with Klebsiella pneumoniae and in the experiment on Pseudomonas aeruginosa was inactive.

As for `CC(=O)NC[C@H]1CN(c2ccc(N3CCN(C(=O)C(=O)/C=C/c4ccccc4)CC3)c(F)c2)C(=O)O1`, the MIC with Staphylococcus aureus [1] worked out at 0.39 mg/L (≈ 0.789 µM); against Bacillus cereus, 0.39 mg/L (≈ 0.789 µM); against Staphylococcus aureus [2] it was 0.78 mg/L (≈ 1.58 µM); against Staphylococcus aureus [3] it was 0.78 mg/L (≈ 1.58 µM); against Enterococcus faecalis it was 0.78 mg/L (≈ 1.58 µM); against Streptococcus pyogenes it was 0.39 mg/L (≈ 0.789 µM). Besides, the outcome in the experiment with Escherichia coli, in the experiment with Klebsiella pneumoniae and with Pseudomonas aeruginosa was inactive.

For the compound `CC(=O)NC[C@H]1CN(c2ccc(N3CCN(C(=O)C(=O)/C=C/c4cccs4)CC3)c(F)c2)C(=O)O1`, the MIC was 0.78 mg/L (≈ 1.56 µM) in the experiment on Staphylococcus aureus [1]; 0.39 mg/L (≈ 0.779 µM) against Bacillus cereus; 0.39 mg/L (≈ 0.779 µM) in the experiment with Staphylococcus aureus [2]; 1.56 mg/L (≈ 3.12 µM) with Staphylococcus aureus [3]; 0.78 mg/L (≈ 1.56 µM) in the experiment on Enterococcus faecalis; 0.39 mg/L (≈ 0.779 µM) against Streptococcus pyogenes. Moreover, the result in the experiment with Escherichia coli, in the experiment on Klebsiella pneumoniae and in the experiment with Pseudomonas aeruginosa was inactive.
